# Results pooled from the literature.
# Each line is one published result; the experiments were not run side by side.
# Target: Serine/threonine-protein kinase MAK (MAK, Homo sapiens, UniProt P20794)
# Sequence (P20794 1-623, as in one of the studies): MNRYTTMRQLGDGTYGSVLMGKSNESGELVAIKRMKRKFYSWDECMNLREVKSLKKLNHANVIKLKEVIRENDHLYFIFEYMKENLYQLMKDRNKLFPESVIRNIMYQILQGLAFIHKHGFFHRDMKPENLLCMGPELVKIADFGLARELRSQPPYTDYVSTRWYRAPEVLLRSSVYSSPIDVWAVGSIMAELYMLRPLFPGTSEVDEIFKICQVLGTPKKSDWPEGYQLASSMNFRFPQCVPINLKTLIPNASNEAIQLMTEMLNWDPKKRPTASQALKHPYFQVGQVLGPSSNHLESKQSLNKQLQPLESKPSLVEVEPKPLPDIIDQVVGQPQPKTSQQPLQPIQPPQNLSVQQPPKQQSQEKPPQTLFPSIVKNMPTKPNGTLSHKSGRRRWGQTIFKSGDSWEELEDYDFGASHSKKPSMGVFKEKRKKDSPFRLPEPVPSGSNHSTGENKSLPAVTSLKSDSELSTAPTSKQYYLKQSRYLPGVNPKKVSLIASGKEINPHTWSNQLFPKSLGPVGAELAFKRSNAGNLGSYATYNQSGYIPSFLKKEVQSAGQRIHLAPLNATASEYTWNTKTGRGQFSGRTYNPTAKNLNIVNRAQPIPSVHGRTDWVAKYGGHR
Compound,effect on,technique,concentration,remaining binding [%]
Cn1nc(C(=O)NCc2ccc(C(=O)O)cc2)cc1-c1ccc2[nH]ccc2c1,cell-free assay,competition with immobilised ligand,0.1 µM,92
CNC(=O)[C@@H]1CC[C@@H](n2c(-c3ccc4cnccc4c3)nc3ccc(C(=O)NCc4cccc(C(N)=O)c4)cc32)C1,binding,competition with immobilised ligand,1 µM,80
CN(C)c1ncc(F)c(-c2cnn3ncccc23)n1,binding,,1 µM,91
O=C(c1ccc(Nc2ncc(Cl)c(-c3cc4ccccc4s3)n2)cc1)N1CCC(N2CCCC2)CC1,binding,competition with immobilised ligand,1 µM,100
CCC(=O)N[C@H]1CC[C@@H](C(=O)N(C)c2ccc(-c3nc4ccccc4o3)cc2)C1,cell-free assay,competition with immobilised ligand,1 µM,85
O=C(Nc1c[nH]nc1C(=O)NC1CCNCC1)c1cc(F)cc(F)c1,binding,competition with immobilised ligand,1 µM,78
COc1ncc2cc3ccccc3nc2c1C#N,binding,competition with immobilised ligand,5 µM,87
CS(=O)(=O)N1CCCC(NC(=O)[C@H](CCC2CCCCC2)NC(=O)c2ccc(CNC(=O)c3cnc4ccccn34)cc2)C1 (stereo partly shown),cell-free assay,competition with immobilised ligand,0.1 µM,100
C[C@@H]1CCN(c2nccc(-c3cnn4ncccc34)n2)C1,binding,,1 µM,97
COc1cnc(Nc2cccc(S(N)(=O)=O)c2)nc1N1CCN(c2ccccc2)C(=O)C1,binding,competition with immobilised ligand,1 µM,96
F[C@@H]1CCN(c2nccc(-c3cnn4ncccc34)n2)C1,binding,,1 µM,86
O=C(NCCCN1CCOCC1)c1ccc(Nc2nccc(-c3cc4ccccc4s3)n2)cc1,binding,competition with immobilised ligand,1 µM,100
O=C(N1CCS(=O)(=O)CC1)N1C[C@H](c2ccc(OC(F)(F)F)cc2)C[C@H](c2nc(C3CC3)no2)C1,binding,competition with immobilised ligand,1 µM,100
N[C@@H]1CCN(c2nccc(-c3cnn4ncccc34)n2)C1,binding,,1 µM,100
Cc1cnc(Nc2ccc(C(=O)N3CCC(N4CCCC4)CC3)cc2)nc1-c1cc2ccccc2s1,binding,competition with immobilised ligand,1 µM,100
C[C@@H](c1cccc(C#N)c1)n1cc(Cl)cc(C(N)=O)c1=N,binding,competition with immobilised ligand,1 µM,94
CN(C)c1nccc(-c2cnc3ncccn23)n1,binding,,1 µM,100
C[C@@H](c1ccc(-n2cnc3c(N)ncnc32)cc1)N1CCc2nn(C)c(Cc3ccccc3)c2C1=O,binding,competition with immobilised ligand,0.1 µM,82
COc1ccnn2ncc(-c3ccnc(N(C)C)n3)c12,binding,,1 µM,100
CO[C@H]1CC[C@H](CNc2ccc(S(=O)(=O)NC(=O)c3ccc(N4CCN(CC5=C(c6ccc(Cl)cc6)CC(C)(C)CC5)CC4)cc3Oc3cnc4[nH]ccc4c3)cc2[N+](=O)[O-])CC1,cell-free assay,competition with immobilised ligand,1 µM,90
CN(C)c1nccc(-c2cnn3ncccc23)n1,binding,,1 µM,100
O=C(O)[C@H]1[C@H](Cn2nnc3ccccc3c2=O)CC[C@@H]1C(=O)c1ccc(OCCC2CCOCC2)cc1,binding,competition with immobilised ligand,1 µM,95
